Calls of active or inactive are those of the source. The rule behind the calls is not given here.

Test [1] in a line: Antioxidant activity assessed as protection against […]-induced oxidation of DNA […]. The format is functional.
Test [2] is described as follows: Antioxidant activity assessed as protection against […]-induced oxidation of DNA at 80 uM up to 675 mins.
The nature of test [3]: Antioxidant activity assessed as galvinoxyl radical scavenging activity measured up to 210 mins. The format is functional. The gist of the method: (§1)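 Radical was dissolved in ethanol to about 1.00 absorbance: DPPH read at 517 nm, galvinoxyl at 428 nm. Compound in ethanol was added at 200 μM final and absorbance decay recorded. Percent scavenged = (1 − Abs_detect/Abs_ref) × 100, plotted against incubation time.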

Test [4] can be described thus: Antioxidant activity against beta-carotene and linoleic acid assessed as inhibition of bleaching of beta-carotene at 13.3 uM measured up to 540 mins by autooxidation assay. The format is functional. The gist of the method: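 β-Carotene–linoleic acid emulsion with compound at 13.3 μM. Bleaching of β-carotene by peroxyl radicals from linoleic acid autoxidation was followed as absorbance at 460 nm and plotted against time.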

A short description of test [5]: Antioxidant activity assessed as protection against Cu(2+)/[…]-induced DNA damage up to 180 mins by TBARS assay. It counts as functional. In short, it runs like this: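 DNA (2.0 mg/mL), CuSO4 (5.0 mM) and GSH (3.0 mM) in phosphate buffer (6.1 mM Na2HPO4, 3.9 mM NaH2PO4). Compound added from DMSO at 0.2 mM final. Incubated at 37 °C, with three tubes removed every 30 min and stopped with EDTA (30.0 mM final). TBARS read in the n-butanol layer at 535 nm. Oxidative percentage = (A_x/A_0) × 100 at 150 min relative to control.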

Test [6] has as its system Radical scavenging activity. The test can be described thus: Antioxidant activity assessed as DPPH radical scavenging activity measured up to 300 mins. It counts as functional. The gist of the method: as §1
(DPPH is a stable violet radical that fades when it is reduced.)

What is called IC50 is the concentration needed to halve the response being measured. With `O=c1ccc2cc3ccoc3c(O)c2o1` [XANTHOTOXOL], the outcome in test [1], in test [2], in test [4] and in test [5] was Active. For the same compound, the results for the IC50 in test [3] and in test [6] were 188 µM and 69.6 µM, respectively.
Turning to `Cc1coc2c(O)c3oc(=O)cc(C)c3cc12`, the outcome in test [1], in test [2], in test [4] and in test [5] was Active. The IC50 in test [3] turned out to be 170 µM; in test [6], 119 µM.
Consider `Cc1cc(=O)oc2c(O)c3occc3cc12`, for which the result in test [1], in test [2], in test [4] and in test [5] was Active. In addition, the IC50 in test [3] is 173 µM; in test [6], 81.5 µM.

(Values after ChEMBL document CHEMBL1165905, “Synthesis of methyl-substituted xanthotoxol to clarify prooxidant effect of methyl on radical-induced oxidation of DNA” (Eur J Med Chem, 2010).)
